The results in this text go back to ChEMBL document CHEMBL1275391, “Design, synthesis, and preclinical evaluation of new 5,6- (or 6,7-) disubstituted-2-(fluorophenyl)quinolin-4-one derivatives as potent antitumor agents” (J Med Chem, 2010).

Calls of active or inactive are those of the source. No cut-off for these calls is given here.

The test system of one data set is HL-60. Nature of the data set: Cytotoxicity against human HL60 cells after 48 hrs by MTT assay. The settings on record: HL-60, 48 h. The format is functional, cell-based. In outline:
(§1)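 Cells exposed to a range of compound concentrations for 48 h, washed once with PBS, then incubated with MTT for 2 h. Formazan dissolved in DMSO and absorbance read at 570 nm. IC50 taken as the concentration giving 50% inhibition of proliferation.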
For orientation: Formazan colour is commonly taken as a measure of viable cells.

Another data set concerns HCT-116. The experiment in a line: Cytotoxicity against human HCT116 cells after 48 hrs by MTT assay. Format: functional, cell-based. The settings on record: HCT-116, 48 h. In outline: as §1
Data set [1] is described as follows: Cytotoxicity against human Hep3B cells after 48 hrs by MTT assay. Format: functional, cell-based, Hep 3B2. In outline:
as §1

The test system of a further data set is NCI-H460. Nature of the data set: Cytotoxicity against human H460 cells after 48 hrs by MTT assay. The settings on record: NCI-H460, 48 h. Format: functional, cell-based. In outline:
as §1

In data set [2] the test system is Hep 3B2. The experiment in a line: Antitumor activity against human Hep3B cells xenografted in po dosed BALB/c nude mouse assessed as inhibition of tumor growth administered qd for 5 times per week for 4 weeks measured on day 28. Format: functional, organism-based. In outline: (§2)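 Male Balb/c nude mice, 4-6 weeks, 18-20 g; 2 × 10^6 Hep3B cells in 0.1 mL injected subcutaneously into right flank. Dosing began when tumors exceeded 100 mm3 (day 0), given po or iv once daily, 5 days/week for 4 weeks, stopped day 28. Tumor volume (length × width² × 0.5) and body weight recorded every 7 days; T/C = (Tn − T0)/(Cn − C0) × 100%.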

Data set [3] concerns Hep 3B2. Nature of the data set: Antitumor activity against human Hep3B cells xenografted in BALB/c nude mouse assessed as inhibition of tumor growth administered at 7.5 to 30 mg/kg, po qd for 5 times per week for 4 weeks. The settings on record: TDE = time-dependent effect. Format: functional, organism-based. In outline: as §2
Data set [4] has as its system Hep 3B2. The experiment in a line: Antitumor activity against human Hep3B cells xenografted in iv dosed BALB/c nude mouse assessed as inhibition of tumor growth administered qd for 5 times per week for 4 weeks measured on day 28. Format: functional, organism-based. In outline:
as §2
(In xenograft studies the graft and the host belong to different species.)

For data set [5], the system named is Hep 3B2. The experiment in a line: Antitumor activity against human Hep3B cells xenografted in BALB/c nude mouse assessed as inhibition of tumor growth administered at 7.5 to 30 mg/kg, iv qd for 5 times per week for 4 weeks. Format: functional, organism-based. The conditions noted are these: TDE = time-dependent effect. Put shortly:
as §2

For data set [6], the system named is Hep 3B2. Nature of the data set: Antitumor activity against human Hep3B cells xenografted in BALB/c nude mouse assessed as inhibition of tumor growth administered at 7.5 mg/kg, po qd for 5 times per week for 4 weeks. The format is functional, organism-based. Further details: dose 7.5 mg/kg. Put shortly:
as §2

For data set [7], the system named is Hep 3B2. Nature of the data set: Antitumor activity against human Hep3B cells xenografted in BALB/c nude mouse assessed as inhibition of complete tumor growth administered at 30 mg/kg, po qd for 5 times per week for 4 weeks. Format: functional, organism-based. Also on record: dose 30 mg/kg. In outline:
as §2

For a further data set, the system named is Mus musculus. Nature of the data set: Toxicity in human Hep3B cells xenografted BALB/c nude mouse assessed as change in body weight at 7.5 to 30 mg/kg, po qd for 5 times per week for 4 weeks measured on day 28. The format is organism-based, Hep 3B2. Further details: dose 7.5-30 mg/kg, route oral. The conditions noted are these: in vivo, 672 h. In outline:
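Male Balb/c nude mice, 4-6 weeks old and 18-20 g, were housed under SPF conditions. Each received 2 × 10^6 Hep3B cells in 0.1 mL s.c. into the right flank. Once tumors exceeded 100 mm3 (day 0), animals were grouped and dosed orally once daily, 5 days/week for 4 weeks. Body weight and tumor size were recorded every 7 days up to day 28.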

In data set [8] the test system is Hep 3B2. Nature of the data set: Antitumor activity against human Hep3B cells xenografted in BALB/c nude mouse assessed as inhibition of tumor growth administered at 7.5 mg/kg, po qd for 5 times per week for 4 weeks.

The term IC50 denotes the concentration needed to halve the response being measured. High values mean weaker potency, low ones greater potency. `COc1ccc2[nH]c(-c3ccc(F)cc3)cc(=O)c2c1O`: the half-inhibitory concentration (IC50) in the data set with HL-60 was determined as 1.8 µM; in the data set on HCT-116, 2.4 µM; in [1], 11 µM; in the data set on NCI-H460 it was 8.8 µM.

In the case of `O=c1cc(-c2cccc(F)c2)[nH]c2ccc3c(c12)OCO3`, the IC50 in the data set on HL-60 worked out at 0.7 µM; in the data set on HCT-116, 2.5 µM; in data set [1], 2.4 µM; in the data set with NCI-H460, 3.2 µM.

For `COc1ccc2[nH]c(-c3cccc(F)c3)cc(=O)c2c1OP(=O)([O-])[O-].[Na+].[Na+]`, the Activity entry with Hep 3B2 [2] was “Dose-dependent effect”; with Hep 3B2 [3], “tde”; with Hep 3B2 [4], “Dose-dependent effect”; with Hep 3B2 [5], “tde”; in the data set on Mus musculus, “Non-toxic”. Besides, the outcome in the data set on Hep 3B2 [6], with Hep 3B2 [7] and in the data set on Hep 3B2 [8] was Active.

As for `COc1ccc2[nH]c(-c3ccccc3F)cc(=O)c2c1O`, the IC50 with HL-60 was 0.07 µM; in the data set on HCT-116, 0.05 µM; in data set [1], 0.05 µM; in the data set with NCI-H460 it was 0.11 µM.

Take `O=c1cc(-c2ccccc2F)[nH]c2ccc3c(c12)OCO3`: the half-maximal inhibitory concentration (IC50) with HL-60 is 1 µM; in the data set with HCT-116, 2.1 µM; in data set [1], 1.9 µM; in the data set on NCI-H460, 4.5 µM.

Take `O=c1cc(-c2cccc(F)c2)[nH]c2ccc(O)c(O)c12`: the IC50 with HL-60 turned out to be 0.3 µM; in the data set on HCT-116, 8.2 µM; in [1] it was 6.9 µM; in the data set on NCI-H460 it was 6.1 µM.

As to `COc1ccc2[nH]c(-c3cccc(F)c3)cc(=O)c2c1OC`, the half-inhibitory concentration (IC50) amounted to 1.3 µM in the data set with HL-60, 1.2 µM in the data set on HCT-116, 2.6 µM in data set [1] and 3.5 µM in the data set on NCI-H460.

For the compound `O=c1cc(-c2ccccc2F)[nH]c2ccc(O)c(O)c12`, the IC50 in the data set with HL-60 stood at 0.5 µM; in the data set on HCT-116 it was 0.6 µM; in [1] it was 3.9 µM; in the data set with NCI-H460, 4.1 µM.

On to `COc1cc2c(=O)cc(-c3ccc(F)cc3)[nH]c2cc1O`, for which the concentration for half-maximal inhibition (IC50) with HL-60 is 38.2 µM; in the data set with HCT-116 it was > 100 µM; in data set [1], > 100 µM; with NCI-H460 it was > 100 µM.

Consider `COc1ccc2[nH]c(-c3ccc(F)cc3)cc(=O)c2c1OC`, for which the concentration for half-maximal inhibition (IC50) in the data set with HL-60 is 2 µM; in the data set on HCT-116 it was > 20 µM; in data set [1] it was > 20 µM; in the data set on NCI-H460 it was > 20 µM.

Regarding `O=c1cc(-c2ccccc2F)[nH]c2cc3c(cc12)OCO3`, the half-maximal inhibitory concentration (IC50) in the data set with HL-60 is 0.08 µM; in the data set on HCT-116, 0.15 µM; in data set [1], 0.13 µM; in the data set with NCI-H460, 0.14 µM.

In the case of `COc1cc2c(=O)cc(-c3cccc(F)c3)[nH]c2cc1O`, the IC50 turned out to be 0.9 µM in the data set with HL-60, 1.1 µM in the data set with HCT-116, 5.3 µM in [1] and 4.8 µM in the data set with NCI-H460.

Take `O=c1cc(-c2ccc(F)cc2)[nH]c2ccc(O)c(O)c12`: the half-maximal inhibitory concentration (IC50) in the data set on HL-60 is 38.6 µM; in the data set with HCT-116 it was > 100 µM; in data set [1], 100 µM; in the data set with NCI-H460, 100 µM.

In the case of `COc1cc2c(=O)cc(-c3ccccc3F)[nH]c2cc1O`, the IC50 with HL-60 is 1.3 µM; in the data set with HCT-116 it was 5.8 µM; in data set [1], 5.3 µM; with NCI-H460, 4.4 µM.

As to `O=c1cc(-c2ccc(F)cc2)[nH]c2ccc3c(c12)OCO3`, the IC50 (in the data set on HL-60; with HCT-116; in data set [1]; in the data set on NCI-H460) was > 10 µM in each case.

As to `COc1ccc2[nH]c(-c3ccccc3F)cc(=O)c2c1OC`, the IC50 with HL-60 was 3.7 µM; in the data set with HCT-116 it was > 20 µM; in data set [1], > 20 µM; with NCI-H460, > 20 µM.
